Reference: ChEMBL document CHEMBL5537160, “Design, Synthesis, Pharmacology, and In Silico Studies of (1S,2S,3S)-2-((S)-Amino(carboxy)methyl)-3-(carboxymethyl)cyclopropane-1-carboxylic Acid (LBG30300): A Picomolar Potency Subtype-Selective mGlu2 Receptor Agonist” (J Med Chem, 2024)
Calls of active or inactive are those of the source. The calls are words filed in the database; no cut-off is given here.

Columns and labels:
[1] = target: T1, Metabotropic glutamate receptor 2 (Rattus norvegicus, UniProt P31421); test: Agonist activity at SNAP tagged rat mGlu2 transfected HEK293 cells by TR-FRET assay; type: functional, cell-based
[2] = target: T2, Metabotropic glutamate receptor 3 (Rattus norvegicus, UniProt P31422); test: Agonist activity at SNAP tagged rat mGlu3 transfected HEK293 cells preincubated with antagonist LY-341495 followed by compound addition by TR-FRET assay; type: functional, cell-based
[3] = target: T1, Metabotropic glutamate receptor 2; test: Agonist activity at SNAP tagged rat mGlu2 transfected HEK293 cells preincubated with antagonist LY-341495 followed by compound addition by TR-FRET assay; type: functional, cell-based
[4] = Cmax in C57BL/6 mouse plasma at 10 mg/kg, iv measured after 1 hr by LC-MS/MS analysis; type: ADME, organism-based
Procedure, shortened: (§1)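 Mice given a single 10 mg/kg IV dose; plasma and brain concentrations sampled at 0.25, 1.0 and 4.0 h, means ± error per timepoint.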

[5] = target: Metabotropic glutamate receptor 8 (Rattus norvegicus, UniProt P70579); test: Agonist activity at rat mGlu8 transfected in HEK293 cells co-transfected with chimeric Gqi9 incubated for 30 mins by IP-one HTRF assay; type: functional, cell-based
Procedure, shortened: (§2)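 Rat group II/III receptor co-electroporated into HEK293 with chimeric Gqi9 and EAAC1 transporter, serum-free medium ≥2 h pre-assay. At 24 h post-transfection, Krebs wash, then 30 min compound exposure with 50 mM LiCl. IP1 accumulation quantified by HTRF kit, at least duplicate runs, mean of 2–5 experiments.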

[6] = target: Metabotropic glutamate receptor 4 (Rattus norvegicus) (UniProt P31423); test: Antagonist activity at rat mGlu4 transfected in HEK293 cells co-transfected with chimeric Gqi9 incubated for 30 mins by IP-one HTRF assay; type: functional, cell-based; procedure, shortened: as §2
[7] = target: Metabotropic glutamate receptor 3 (Rattus norvegicus) (UniProt P31422); test: Antagonist activity at rat mGlu3 transfected in HEK293 cells co-transfected with chimeric Gqi9 incubated for 30 mins by IP-one HTRF assay; type: functional, cell-based
[8] = Cmax in C57BL/6 mouse brain at 10 mg/kg, iv measured after 1 hrs by LC-MS/MS analysis; type: ADME, organism-based; procedure, shortened: as §1
[9] = Unbound brain to plasma concentration ratio in C57BL/6 mouse at 10 mg/kg, iv […] by LC-MS/MS analysis; type: ADME, organism-based; conditions: read-out: K(p,uu,brain)
[10] = target: Metabotropic glutamate receptor 1 (Rattus norvegicus, UniProt P23385); test: Agonist activity at rat mGlu1 transfected in HEK293 cells by IP-one HTRF assay; type: functional, cell-based
Procedure, shortened: (§3)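 HEK293 cells transiently electroporated with rat receptor plasmid plus EAAC1 Glu transporter, plated 150 000 cells/well on polyornithine, serum-free Glutamax DMEM ≥2 h before assay. At 24 h, washed in Krebs buffer and stimulated 30 min with compound in 50 mM LiCl. IP1 read by HTRF, at least duplicates, EC50 from 2–5 experiments.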

[11] = Cmax in C57BL/6 mouse plasma at 10 mg/kg, iv measured after 0.25 hrs by LC-MS/MS analysis; type: ADME, organism-based; procedure, shortened: as §1
[12] = target: T2, Metabotropic glutamate receptor 3; test: Agonist activity at rat mGlu3 transfected in HEK293 cells co-transfected with chimeric Gqi9 incubated for 30 mins by IP-one HTRF assay; type: functional, cell-based
[13] = Cmax in C57BL/6 mouse plasma at 10 mg/kg, iv measured after 4 hrs by LC-MS/MS analysis; type: ADME, organism-based; procedure, shortened: as §1
Rattus norvegicus [14] = species: Rattus norvegicus; test: Selectivity ratio of EC50 for rat mGlu3 to EC50 for rat Glu2
[15] = target: Metabotropic glutamate receptor 4 (Rattus norvegicus, UniProt P31423); test: Agonist activity at rat mGlu4 transfected in HEK293 cells co-transfected with chimeric Gqi9 incubated for 30 mins by IP-one HTRF assay; type: functional, cell-based; procedure, shortened: as §2
[16] = target: Metabotropic glutamate receptor 2 (Rattus norvegicus) (UniProt P31421); test: Antagonist activity at rat mGlu2 transfected in HEK293 cells co-transfected with chimeric Gqi9 incubated for 30 mins by IP-one HTRF assay; type: functional, cell-based
[17] = target: Metabotropic glutamate receptor 1 (Rattus norvegicus) (UniProt P23385); test: Antagonist activity at rat mGlu1 transfected in HEK293 cells by IP-one HTRF assay; type: functional, cell-based; procedure, shortened: as §3
[18] = target: Metabotropic glutamate receptor 5 (Rattus norvegicus, UniProt P31424); test: Agonist activity at rat mGlu5 transfected in HEK293 cells by IP-one HTRF assay; type: functional, cell-based; conditions: read-out: EC50
Procedure, shortened: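 HEK293 cells transiently electroporated with rat receptor plasmid plus the high-affinity Glu transporter EAAC1. Cells were grown in DMEM with 10% FBS and seeded on polyornithine-coated wells at 150 000 cells/well. Medium was switched to serum-free Glutamax DMEM ≥2 h before assay. At 24 h cells were washed in Krebs buffer and stimulated 30 min with agonist plus 50 mM LiCl. IP1 read by IP-One HTRF; ≥ duplicates.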

[19] = target: Metabotropic glutamate receptor 8 (Rattus norvegicus) (UniProt P70579); test: Antagonist activity at rat mGlu8 transfected in HEK293 cells co-transfected with chimeric Gqi9 incubated for 30 mins by IP-one HTRF assay; type: functional, cell-based; procedure, shortened: as §2
[20] = target: Metabotropic glutamate receptor 6 (Rattus norvegicus) (UniProt P35349); test: Antagonist activity at rat mGlu6 transfected in HEK293 cells co-transfected with chimeric Gqi9 incubated for 30 mins by IP-one HTRF assay; type: functional, cell-based; procedure, shortened: as §2
[21] = Cmax in C57BL/6 mouse brain at 10 mg/kg, iv measured after 4 hrs by LC-MS/MS analysis; type: ADME, organism-based; procedure, shortened: as §1
[22] = target: Metabotropic glutamate receptor 7 (Rattus norvegicus) (UniProt P35400); test: Antagonist activity at rat mGlu7 transfected in HEK293 cells co-transfected with chimeric Gqi9 incubated for 30 mins by IP-one HTRF assay; type: functional, cell-based; procedure, shortened: as §2
[23] = target: T1, Metabotropic glutamate receptor 2; test: Agonist activity at rat mGlu2 transfected in HEK293 cells co-transfected with chimeric Gqi9 incubated for 30 mins by IP-one HTRF assay; type: functional, cell-based; procedure, shortened: as §2
[24] = target: Metabotropic glutamate receptor 6 (Rattus norvegicus, UniProt P35349); test: Agonist activity at rat mGlu6 transfected in HEK293 cells co-transfected with chimeric Gqi9 incubated for 30 mins by IP-one HTRF assay; type: functional, cell-based; procedure, shortened: as §2
Rattus norvegicus [25] = species: Rattus norvegicus; test: Selectivity ratio of EC50 for SNAP tagged rat mGlu3 to EC50 for SNAP tagged rat mGlu2
Procedure, shortened: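 Ratio of EC50 at SNAP-tagged rat mGlu3 to mGlu2, both measured by TR-FRET conformational assay in HEK293 after LY341495 preincubation and washing; Lumi4-Tb/Green labeling, 337 nm excitation, 620/520 nm emission.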

[26] = target: Metabotropic glutamate receptor 5 (Rattus norvegicus) (UniProt P31424); test: Antagonist activity at rat mGlu5 transfected in HEK293 cells by IP-one HTRF assay; type: functional, cell-based; procedure, shortened: as §3
[27] = target: Metabotropic glutamate receptor 7 (Rattus norvegicus, UniProt P35400); test: Agonist activity at rat mGlu7 transfected in HEK293 cells co-transfected with chimeric Gqi9 incubated for 30 mins by IP-one HTRF assay; type: functional, cell-based; procedure, shortened: as §2
[28] = Cmax in C57BL/6 mouse brain at 10 mg/kg, iv measured after 0.25 hrs by LC-MS/MS analysis; type: ADME, organism-based; procedure, shortened: as §1
[29] = Half life in C57BL/6 mouse plasma at 10 mg/kg, iv by LC-MS/MS analysis; type: ADME, organism-based; procedure, shortened: as §1
[30] = target: Metabotropic glutamate receptor 7 (Rattus norvegicus) (UniProt P35400); test: Agonist activity at rat mGlu7 transfected in HEK293 cells co-transfected with chimeric Gqi9 at 3000 uM incubated for 30 mins by IP-one HTRF assay relative to control; type: functional, cell-based; conditions: filed as agonist
Procedure, shortened: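 Rat receptor was co-electroporated into HEK293 cells with chimeric Gqi9, for phospholipase C coupling, and with the EAAC1 Glu transporter. Cells were seeded on polyornithine at 150 000 cells/well and moved to serum-free Glutamax DMEM ≥2 h before assay. At 24 h cells were washed in Krebs buffer and given compound at 3000 μM with 50 mM LiCl for 30 min. IP1 measured by HTRF kit; response expressed as % of control; ≥ duplicates.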

Chain of Metabotropic glutamate receptor 4 (P31423 whole entry): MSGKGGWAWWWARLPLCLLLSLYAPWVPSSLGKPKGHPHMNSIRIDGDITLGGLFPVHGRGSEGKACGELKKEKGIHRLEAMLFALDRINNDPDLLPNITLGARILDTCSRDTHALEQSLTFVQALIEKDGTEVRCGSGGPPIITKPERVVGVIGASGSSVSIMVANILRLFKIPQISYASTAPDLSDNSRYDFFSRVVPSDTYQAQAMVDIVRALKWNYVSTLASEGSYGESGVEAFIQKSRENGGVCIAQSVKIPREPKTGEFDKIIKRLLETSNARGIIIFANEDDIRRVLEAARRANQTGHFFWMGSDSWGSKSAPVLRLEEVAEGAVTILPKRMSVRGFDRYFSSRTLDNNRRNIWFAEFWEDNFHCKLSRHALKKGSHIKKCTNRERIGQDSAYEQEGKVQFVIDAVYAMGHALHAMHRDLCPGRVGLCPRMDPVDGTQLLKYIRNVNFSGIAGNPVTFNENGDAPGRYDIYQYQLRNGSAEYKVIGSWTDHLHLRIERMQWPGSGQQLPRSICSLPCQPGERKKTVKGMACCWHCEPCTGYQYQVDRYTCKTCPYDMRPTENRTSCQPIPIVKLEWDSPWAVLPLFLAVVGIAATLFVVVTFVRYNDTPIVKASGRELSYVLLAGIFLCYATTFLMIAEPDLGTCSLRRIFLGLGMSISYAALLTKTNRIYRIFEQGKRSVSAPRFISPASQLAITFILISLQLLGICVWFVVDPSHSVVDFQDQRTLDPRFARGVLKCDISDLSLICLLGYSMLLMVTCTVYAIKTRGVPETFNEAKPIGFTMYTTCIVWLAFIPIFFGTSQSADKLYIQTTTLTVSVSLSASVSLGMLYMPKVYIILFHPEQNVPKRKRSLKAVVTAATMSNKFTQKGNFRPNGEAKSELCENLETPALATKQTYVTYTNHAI
Chain of Metabotropic glutamate receptor 4 (Rattus norvegicus) (P31423 whole entry): as above
T2 sequence (P31422 whole entry): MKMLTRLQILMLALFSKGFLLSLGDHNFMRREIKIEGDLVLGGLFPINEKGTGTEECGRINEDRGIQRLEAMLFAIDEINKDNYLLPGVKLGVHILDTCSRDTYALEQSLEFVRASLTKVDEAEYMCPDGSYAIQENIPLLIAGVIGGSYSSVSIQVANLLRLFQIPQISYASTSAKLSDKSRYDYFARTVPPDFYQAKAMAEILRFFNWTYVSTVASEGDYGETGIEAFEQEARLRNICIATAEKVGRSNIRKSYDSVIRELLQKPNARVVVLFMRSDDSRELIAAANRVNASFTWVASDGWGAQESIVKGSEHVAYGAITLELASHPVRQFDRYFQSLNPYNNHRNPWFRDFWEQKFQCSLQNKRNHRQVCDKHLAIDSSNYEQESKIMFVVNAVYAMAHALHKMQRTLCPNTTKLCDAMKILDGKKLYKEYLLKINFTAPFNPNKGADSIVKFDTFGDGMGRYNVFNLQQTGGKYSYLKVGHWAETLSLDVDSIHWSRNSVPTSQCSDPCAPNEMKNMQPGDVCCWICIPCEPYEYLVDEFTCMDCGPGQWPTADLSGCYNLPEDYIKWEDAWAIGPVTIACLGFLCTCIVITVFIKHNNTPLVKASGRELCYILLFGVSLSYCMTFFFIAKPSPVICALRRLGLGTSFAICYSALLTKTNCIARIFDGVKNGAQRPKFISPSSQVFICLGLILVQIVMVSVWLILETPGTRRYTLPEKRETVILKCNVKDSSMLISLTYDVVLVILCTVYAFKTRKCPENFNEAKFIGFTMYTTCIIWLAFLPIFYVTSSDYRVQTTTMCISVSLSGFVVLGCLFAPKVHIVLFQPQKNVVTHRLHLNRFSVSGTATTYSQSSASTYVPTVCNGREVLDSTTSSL
Chain of Metabotropic glutamate receptor 3 (Rattus norvegicus) (P31422 23-879 limits assumed): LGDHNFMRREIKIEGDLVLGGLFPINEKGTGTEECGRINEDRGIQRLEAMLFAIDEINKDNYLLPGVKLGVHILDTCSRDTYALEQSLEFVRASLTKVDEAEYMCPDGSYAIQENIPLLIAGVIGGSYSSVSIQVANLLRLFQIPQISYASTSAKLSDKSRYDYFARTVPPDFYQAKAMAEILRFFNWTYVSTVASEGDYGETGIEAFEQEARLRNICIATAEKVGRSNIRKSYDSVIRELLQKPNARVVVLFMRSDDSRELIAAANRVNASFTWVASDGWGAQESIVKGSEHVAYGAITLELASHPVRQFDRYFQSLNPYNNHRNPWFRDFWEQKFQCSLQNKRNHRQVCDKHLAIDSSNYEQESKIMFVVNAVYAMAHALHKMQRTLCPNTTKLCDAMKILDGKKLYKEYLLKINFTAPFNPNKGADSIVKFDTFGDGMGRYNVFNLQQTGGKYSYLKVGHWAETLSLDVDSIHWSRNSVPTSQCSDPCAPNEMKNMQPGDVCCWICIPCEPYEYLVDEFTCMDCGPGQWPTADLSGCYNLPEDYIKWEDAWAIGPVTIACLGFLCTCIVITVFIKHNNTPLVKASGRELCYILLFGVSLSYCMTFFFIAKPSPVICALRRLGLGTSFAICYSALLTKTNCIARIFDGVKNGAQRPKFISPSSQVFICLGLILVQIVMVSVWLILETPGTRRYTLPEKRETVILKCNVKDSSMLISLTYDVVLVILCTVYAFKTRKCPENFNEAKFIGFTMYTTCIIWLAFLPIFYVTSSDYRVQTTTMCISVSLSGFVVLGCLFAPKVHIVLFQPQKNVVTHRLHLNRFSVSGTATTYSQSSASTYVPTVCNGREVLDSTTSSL
Chain of Metabotropic glutamate receptor 7 (Rattus norvegicus) (P35400 whole entry): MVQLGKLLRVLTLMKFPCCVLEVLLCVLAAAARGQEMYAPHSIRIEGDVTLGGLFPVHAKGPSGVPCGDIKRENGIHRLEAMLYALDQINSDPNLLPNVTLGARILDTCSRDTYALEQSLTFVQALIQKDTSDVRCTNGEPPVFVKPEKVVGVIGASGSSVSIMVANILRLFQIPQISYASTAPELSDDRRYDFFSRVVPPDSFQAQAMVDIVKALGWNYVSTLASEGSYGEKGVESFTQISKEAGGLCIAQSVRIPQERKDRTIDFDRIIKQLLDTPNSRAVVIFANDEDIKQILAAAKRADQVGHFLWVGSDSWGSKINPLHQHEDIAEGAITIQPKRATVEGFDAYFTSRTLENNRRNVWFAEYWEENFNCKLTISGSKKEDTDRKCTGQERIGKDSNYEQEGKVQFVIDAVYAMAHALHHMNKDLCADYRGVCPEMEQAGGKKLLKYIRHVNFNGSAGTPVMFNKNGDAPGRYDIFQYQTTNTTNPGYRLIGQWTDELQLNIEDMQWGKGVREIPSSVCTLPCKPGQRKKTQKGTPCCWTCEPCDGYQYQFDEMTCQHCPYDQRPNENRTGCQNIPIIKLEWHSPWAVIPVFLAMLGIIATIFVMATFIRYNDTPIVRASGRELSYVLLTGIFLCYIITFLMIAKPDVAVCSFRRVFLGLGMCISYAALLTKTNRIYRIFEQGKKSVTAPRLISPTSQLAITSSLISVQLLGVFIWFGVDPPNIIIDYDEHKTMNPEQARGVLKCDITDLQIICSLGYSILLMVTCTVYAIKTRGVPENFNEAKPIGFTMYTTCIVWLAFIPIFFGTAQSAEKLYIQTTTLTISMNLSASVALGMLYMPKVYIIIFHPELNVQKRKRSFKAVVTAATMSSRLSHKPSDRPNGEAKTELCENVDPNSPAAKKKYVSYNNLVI
Chain of Metabotropic glutamate receptor 5 (Rattus norvegicus) (P31424 21-1203 limits assumed): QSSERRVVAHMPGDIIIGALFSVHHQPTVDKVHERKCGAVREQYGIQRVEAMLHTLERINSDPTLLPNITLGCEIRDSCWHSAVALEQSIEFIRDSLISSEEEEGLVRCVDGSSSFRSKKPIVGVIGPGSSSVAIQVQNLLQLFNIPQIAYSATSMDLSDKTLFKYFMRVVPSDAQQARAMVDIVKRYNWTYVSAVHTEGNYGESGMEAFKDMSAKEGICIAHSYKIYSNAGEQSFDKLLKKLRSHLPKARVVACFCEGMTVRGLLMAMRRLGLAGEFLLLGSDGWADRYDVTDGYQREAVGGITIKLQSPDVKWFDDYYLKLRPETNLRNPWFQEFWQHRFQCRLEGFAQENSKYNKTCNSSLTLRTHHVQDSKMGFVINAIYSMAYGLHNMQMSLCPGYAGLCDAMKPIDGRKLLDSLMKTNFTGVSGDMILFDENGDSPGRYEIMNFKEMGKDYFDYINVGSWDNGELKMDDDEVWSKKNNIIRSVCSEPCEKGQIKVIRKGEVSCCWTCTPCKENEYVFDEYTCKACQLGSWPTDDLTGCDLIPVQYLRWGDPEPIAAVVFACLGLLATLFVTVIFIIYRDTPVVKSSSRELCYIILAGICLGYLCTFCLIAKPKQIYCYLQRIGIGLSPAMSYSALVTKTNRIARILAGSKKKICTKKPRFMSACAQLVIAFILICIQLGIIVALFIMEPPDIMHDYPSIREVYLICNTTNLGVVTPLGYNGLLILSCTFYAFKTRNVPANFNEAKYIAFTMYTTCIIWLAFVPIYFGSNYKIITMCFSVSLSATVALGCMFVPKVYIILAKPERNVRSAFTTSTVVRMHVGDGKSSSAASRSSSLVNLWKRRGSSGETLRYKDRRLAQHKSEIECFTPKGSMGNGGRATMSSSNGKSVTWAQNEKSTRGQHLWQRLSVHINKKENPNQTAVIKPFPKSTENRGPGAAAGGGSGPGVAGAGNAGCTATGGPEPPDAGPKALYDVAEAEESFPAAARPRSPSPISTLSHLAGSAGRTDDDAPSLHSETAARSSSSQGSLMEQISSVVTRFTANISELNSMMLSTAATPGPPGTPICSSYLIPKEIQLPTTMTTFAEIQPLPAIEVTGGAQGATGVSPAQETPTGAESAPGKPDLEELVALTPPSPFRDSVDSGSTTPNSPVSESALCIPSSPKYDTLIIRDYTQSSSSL
Chain of Metabotropic glutamate receptor 7 (P35400 whole entry): as the sequence (P35400 whole entry) above

| SMILES | EC50 ([1]; read-out: EC50) | EC50 [2] | EC50 ([5]; read-out: EC50) | EC50 ([5]; read-out: pEC50 (converted)) | Activity [6] | Activity [7] | EC50 [12] | EC50 ([15]; read-out: EC50) | Activity [16] | Activity [17] | Activity [19] | Activity [20] | Activity [22] | EC50 ([23]; read-out: EC50) | EC50 ([24]; read-out: pEC50 (converted)) | Activity [26] | also measured |
| --- | --- | --- | --- | --- | --- | --- | --- | --- | --- | --- | --- | --- | --- | --- | --- | --- | --- |
| COc1cccc(C(=O)N[C@H]2C[C@@](N)(C(=O)O)[C@@H]3[C@@H](C(=O)O)[C@@H]32)c1 | 2820 nM | 32 nM |  |  |  |  |  |  |  |  |  |  |  |  |  |  |  |
| Cl.N[C@H](C(=O)O)[C@H]1[C@H](CC(=O)O)[C@@H]1C(=O)O | 13 nM | 11500 nM | 97 nM | 35.5 nM | inactive | inactive | 373 nM | 110 nM | inactive | inactive | inactive | inactive | inactive | 1 nM | 245 nM | inactive | EC50 [3]: 22 nM; Cmax [4]: 583 ng/mL; Cmax [8]: 75 ng/g; Kp uu [9]: 0.02; EC50 [10]: > 30000 nM; Cmax [11]: 5360 ng/mL; Cmax [13]: 50 ng/mL; Ratio EC50 (Rattus norvegicus [14]): 620; EC50 ([15]; read-out: pEC50 (converted)): 35.5 nM; EC50 [18]: > 30000 nM; Cmax [21]: 68 ng/g; EC50 ([1]; read-out: pEC50 (converted)): 22.4 nM; EC50 ([23]; read-out: pEC50 (converted)): 0.575 nM; EC50 ([24]; read-out: EC50): 280 nM; Ratio EC50 (Rattus norvegicus [25]): 513; EC50 [27]: > 30000 nM; Cmax [28]: 86 ng/g; half-life [29]: 30 min |
| N[C@@H](CCP(=O)(O)O)C(=O)O |  |  | 290 nM | 174 nM | inactive | inactive |  | 180 nM | inactive | inactive | inactive | inactive | inactive |  | 2290 nM | inactive | Activity [30]: 100% |
| N[C@@]1(C(=O)O)CO[C@H]2[C@H](C(=O)O)[C@H]21 [LY-379268] |  |  |  |  | inactive | inactive | 10 nM |  | inactive | inactive | inactive | inactive | inactive | 1 nM |  | inactive |  |
